Test results: ChEMBL document CHEMBL1649334, “Trypanocidal activity of aziridinyl nitrobenzamide prodrugs” (Antimicrob Agents Chemother, 2010)
Calls of active or inactive are those of the source. The calls are words filed in the database; no cut-off is given here.

Tests used:
Vero = assay: Cytotoxicity against african green monkey Vero cells after 6 days by Alamar blue assay; type: cell-based; details: Chlorocebus sabaeus, 144 h
In short: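 Vero cells seeded at 1×10^4 ml⁻¹ in RPMI 1640 with 10% FCS containing graded compound (up to 250 μM). 6 days at 37°C, 5% CO2, then Alamar Blue for 8 h; fluorescence read and IC50 derived.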

Trypanosoma cruzi = assay: Antitrypanosomal activity against Trypanosoma cruzi clone Cl-Brener infected in african green monkey Vero cells assessed as growth inhibition after 3 days by luciferase reporter gene assay; type: functional, organism-based; details: 72 h
In short: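 Vero cells seeded at 1.5×10^4 ml⁻¹, allowed to adhere 6 h, then infected overnight with 10,000 luciferase-expressing Cl-Brener trypomastigotes per well. After two washes to remove free parasites, drug-containing medium was added for 3 days at 37°C, 5% CO2. Cells were lysed and luciferase light output read; IC50 calculated.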

Trypanosoma brucei [1] = assay: Activity of Trypanosoma brucei NTR expressed in Escherichia coli assessed as enzyme-mediated compound reduction by reverse phase HPLC
In short: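 Recombinant His-tagged TbNTR purified from E. coli (Ni-NTA). Substrate 100 μM with 200 μM NADH, 3 mM glucose, 1 U glucose dehydrogenase in 50 mM NaH2PO4 pH 7.5 at 37°C; started with 50 μg enzyme. Aliquots at 20–600 s quenched in ice-cold methanol. Substrate loss followed by reversed-phase HPLC (4–56% acetonitrile, 254/340/450 nm), quantified against a nifurtimox standard.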

V79 = assay: Cytotoxicity against chinese hamster V79 cells after 6 days by Alamar blue assay; type: cell-based; details: Cricetulus griseus, V79, 144 h
Trypanosoma brucei [2] = assay: Antitrypanosomal activity against Trypanosoma brucei BSF overexpressing NTR gene assessed as growth inhibition after 3 days by Alamar blue assay; type: functional, organism-based; details: 72 h
In short: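 Bloodstream-form 2T1 parasites overexpressing TbNTR, kept in hygromycin, seeded at 1×10^3 ml⁻¹ in modified Iscove's medium with graded compound. Tetracycline 1 μg ml⁻¹ added for induction where appropriate. 3 days at 37°C, 5% CO2, then Alamar Blue for 16 h; fluorescence at ex 530/em 585 nm. IC50 calculated; means of 4 experiments ± SD.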

Row | Structure (SMILES) | IC50 (Vero) | IC50 (Trypanosoma cruzi) | Activity (Trypanosoma brucei [1]) | IC50 (V79) | IC50 (Trypanosoma brucei [2])
1 | O=C(NCCN1CCOCC1)c1cc(N2CC2)c([N+](=O)[O-])cc1[N+](=O)[O-] | > 250 µM | 1.59 µM | Active | 624 µM | 0.89 µM
2 | COC(=O)CCNC(=O)c1cc(N2CC2)c([N+](=O)[O-])cc1[N+](=O)[O-] | > 250 µM | 0.69 µM | Active | 634 µM | 1.45 µM
3 | NC(=O)c1cc([N+](=O)[O-])cc([N+](=O)[O-])c1N1CC1 | – | > 10 µM | – | – | > 10 µM
4 | O=[N+]([O-])c1cc(NCC(O)CO)c(N2CC2)c([N+](=O)[O-])c1 (centres undefined) | – | > 10 µM | – | – | > 6.4 µM
5 | CS(=O)(=O)c1cc([N+](=O)[O-])c(N2CC2)cc1NCC(O)CO (centres undefined) | – | > 10 µM | – | – | > 10 µM
6 | NC(=O)c1cc(N2CC2)c([N+](=O)[O-])cc1[N+](=O)[O-] [TRETAZICAR] | > 250 µM | 0.57 µM | Active | 543 µM | –
7 | CC1CS(=O)(=O)CCN1/N=C/c1ccc([N+](=O)[O-])o1 (centres undefined) [NIFURTIMOX] | 64.1 µM | 0.24 µM | – | 35 µM | –
8 | O=C(NCCN1CCOCC1)c1cc([N+](=O)[O-])cc([N+](=O)[O-])c1N1CC1 | – | > 10 µM | – | – | > 10 µM
9 | CS(=O)(=O)c1cc([N+](=O)[O-])c(N2CC2)cc1C(N)=O | – | > 10 µM | – | – | > 10 µM
10 | NC(=O)c1ccc([N+](=O)[O-])c(N2CC2)c1 | – | > 10 µM | – | – | > 10 µM
